The EternaBench riboswitch data

Tested on: MS2 coat protein
Assay: apparent Kd, MS2 coat protein; higher = weaker binding; RNA-MaP array; FMN 200 µM where present
Summary of the method: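 Two titrations, one without ligand and one with constant ligand, were run with SNAP-549-labelled MS2 coat protein from 0.7 or 1.5 nM, doubling to 3 µM. The targets were designs transcribed by stalled E. coli RNA polymerase on Illumina sequencing-chip clusters, in 100 mM Tris-HCl pH 7.5, 80 mM KCl, 4 mM MgCl2, BSA, DTT, yeast tRNA and Tween-20. The apparent Kd is the median of filtered per-cluster binding-curve fits, with green signal normalised to red-channel RNA signal and control-cluster median Fmax.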

[1] = designed as: ON switch for flavin mononucleotide, no ligand
[2] = ligand present: flavin mononucleotide, designed as: ON switch for flavin mononucleotide
[3] = designed as: OFF switch for flavin mononucleotide, no ligand
[4] = ligand present: flavin mononucleotide, designed as: OFF switch for flavin mononucleotide

Row | Sequence | apparent Kd [1] | apparent Kd [2] | apparent Kd [3] | apparent Kd [4]
1 | AGAUAUAUACAUGAGGAUCACCCAUGUUAAUAGGUGUUUGUCAGAAGGCAUUAUGAGAGAAUUAAUGAGGAUAUGAAGUAUCAU | 37.3 nM | 23 nM |  | 
2 | UUUAUAAAGAUAGGAUAUUGUAUAAUAAUUUAAUAAGAAGGAUCACACAUGAGGAUCACCCAUGUAUGAGGAUCACCCAUGUAU |  |  | 19.7 nM | 20.3 nM
3 | UGGCACUAGGGAGGAUAUGGGAAGAUACAUGAGGAUCACCCAUGUUUAAGAAUGCCGAGAGGCAACUAGAAGGCCCUAGUACCU | 486 nM | 19.3 nM |  | 
4 | CUACUGUGAGGAUAUGGUGAGUAGUGCCUGAGCGCUGCUCACCAGAAGGCACAUGAGGAUCACCCAUGUAUGAC |  |  | 53.9 nM | 220 nM
5 | CUGUACAUAGGAUAUAGUUGCUUUUACAUGAGGAUCACCCAUGUCACUCCUCUCUCUCUUCUAGAAGGAUGUUUCU |  |  | 72.4 nM | 53.8 nM
6 | CCGAUGGUAUACUAGGAUAUGGGCGCCCUUACAUGAGGAUCACCCAUGUUAUCACAAAUCCGCGGCCAGAAGGAGUUCAUGGGAG | 176 nM | 134 nM |  | 
7 | UGCUAGUGAGGAUAUGCUGGAAUAAAGAUUUGACGUGGCGAACAUGAGGAUCACCCAUGUAGAAGGCACAAUAC |  |  | 12.8 nM | 15.7 nM
8 | UUGGACGUCGUAGGAUAUGUAGGAUAUUCCUACAUGAGGAUCACCCAUGUUGACAUGGAGGAAGGACAGAAGGACGAUGUCCAU | 667 nM | 98 nM |  | 
9 | CAUGUCCUCACAGGAUAUGCUGGACUUUGUCCAGCAGAAGGGUGAACAUGAGGAUCACCCAUGUAAAGGACAUGUAUAUUUAAU | 1080 nM | 84.3 nM |  | 
10 | AAUAUAGAGCUGGAAUAAAACCUCACAUGAGGAUCACCCAUGUAGGAUAUCAGCACGAUAAGUGCUGAGAAGGACAUCCAGCUC |  |  | 15.6 nM | 17.9 nM
11 | GAGUGGAGGUAAGGAUAUAUAAUGAUAAUCACAGUAGAAGGUACUAACAUGAGGAUCACCCAUGUAGGACUAUACCAGAGAGGG | 16.9 nM | 15.3 nM |  | 
12 | AUCAGCUCGUCAGGAUAUACGUCACUGCGUCAGCAGUGUGGUAAUAUCACAUGAGGAUCACCCAUGUAGAAGGGACGAGCUGAU |  |  | 5.27 nM | 6.28 nM
13 | AGGUGACAUGAGGAUCACCCAUGUUGCAUAAAACAAGGAUAUGGGUGGCGGGAUCGCCAAUCAGAAGGUGUUCCGA | 44.1 nM | 36.9 nM |  | 
14 | ACAUGAGGAUCACCCAUGUUCGUUGAAGAAGGUACGUAUGGCUGUGGCAGGAAUAUAGUUAUAUGUAAGGAUAUUCUCAUAAUU | 13.1 nM | 7.11 nM |  | 
15 | AAAUUAAGAAGAGGAUAUUGACAUGAGGAUCACCCAUGUAUUUGGGAGUGUUUACUGAAUUCUUACGAGAAGGUUUACGAACUU |  |  | 278 nM | 211 nM
16 | CGAUGUUAUGUCAGGAUAUGCGUUGCGAAAGCGAUGCAGAAGGGACAUGAGGAUCACCCAUGUCCUAACCAUCG |  |  | 12.3 nM | 22.6 nM
17 | AUCAGCUCGUCAGGAUAUACGUCACUGCUUCGGCAGUGUGGUAAGAUCACAUGAGGAUCACCCAUGUAGAAGGGACGAGCUGAG |  |  | 13.2 nM | 260 nM
18 | GAUUAACAUGAGGAUCACCCAUGUGAGGAUAUUGACUUGCUCACUUUCCCAUUCGAGUCGAGAAGGCGCAUCUU |  |  | 28.7 nM | 29 nM
19 | AGAUUUGUACAUGAGGAUCACCCAUGUUAAUAGGUGGUUGUCAGAAGGCAUUAUUAGAGUUUUAAUGAGGAUAUGAAUUUACAA |  | 541 nM |  | 
20 | GUUGGUGUAGAAGGAUAUUGGUGAGGCGUCUUGUACAUGAGGAUCACCCAUGUCAUUCUGCACGCCGAGAAGGUCUGCAAUUGG | 67.9 nM | 57 nM |  | 
21 | ACUGAUCAUGAGGAUAUGCGCCAGAACGCCGGCGUAGAAGGCGUGACAUGAGGAUCACCCAUGUCAGUUCGCGA |  |  | 59.2 nM | 60.3 nM
22 | AAUAAGCUAGGAUAUACAUGAGGAUCACCCAUGUGAGGGCACGGCCGGCGCGGGCCCGGUAGAAGGAGUCAUAA |  |  | 28.6 nM | 23.6 nM
23 | UGCGCUGAGGGAGGAUAUGACAUGAGGAUCACCCAUGUGAUAGGUUUCUUGUCAGAAGGCCCGCGUGUACCGAAUUAGGUUCGC |  |  | 55.6 nM | 404 nM
